Measured values reported in ChEMBL document CHEMBL3588859, “Structure activity relationship study of Mezzettiasides natural products and their four new disaccharide analogues for anticancer/antibacterial activity” (Medchemcomm, 2014).
pEC50, pIC50: −log10 of the molar value. Converted amounts (≈) assume the structure as drawn.

Tests used:
Bacillus subtilis = experiment: Antibacterial activity against Bacillus subtilis JH642 expressing trpC2 pheA assessed as reduction in bacterial growth incubated for 18 to 24 hrs by broth dilution method; format: functional
NCI-H460 = experiment: Anticancer activity against human NCI-H460 cells assessed as reduction in cell viability incubated for 48 hrs by MTT assay; format: functional, cell-based; settings: NCI-H460, 48 h
Enterococcus faecium = experiment: Antibacterial activity against Enterococcus faecium assessed as reduction in bacterial growth incubated for 18 to 24 hrs by broth dilution method; format: functional
Summary of the method: (§1)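 Grown in Brain Heart Infusion broth overnight, diluted 10-fold, and shaken at 37 °C for 45 min to 2 h (about 10^8 CFU/mL). Diluted about 1000-fold to 10^5 CFU/mL. Compounds came from 25 mM DMSO stocks, were made up at 4X working strength, and were serially diluted 1:2 over seven concentrations in microtiter wells. OD600 was read.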

Escherichia coli = experiment: Antibacterial activity against Escherichia coli BAS901 expressing delta-imp assessed as reduction in bacterial growth incubated for 18 to 24 hrs by broth dilution method; format: functional
Summary of the method: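 The imp strain was grown in LB with kanamycin at 50 μg/mL overnight, diluted 10-fold, and shaken at 37 °C for 45 min to 2 h (about 10^8 CFU/mL). Diluted about 1000-fold to 10^5 CFU/mL. Drug stocks were 25 mM in DMSO, made up at 4X, and serially diluted 1:2 over seven concentrations. OD600 was read.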

Staphylococcus aureus [1] = experiment: Antibacterial activity against methicillin-resistant Staphylococcus aureus MW2 assessed as reduction in bacterial growth incubated for 18 to 24 hrs by broth dilution method; format: functional
Summary of the method: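 Broth […] per NCCLS M7-A6. S. aureus grown overnight in Mueller Hinton Broth, diluted 10-fold, shaken at 37 °C for 45 min–2 h to approx. 10^8 CFU/mL, then diluted ~1000-fold to 10^5 CFU/mL. Compounds from 25 mM DMSO stocks, 1:2 serial dilution over seven concentrations.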

Staphylococcus aureus [2] = experiment: Antibacterial activity against methicillin-sensitive Staphylococcus aureus HG003 assessed as reduction in bacterial growth incubated for 18 to 24 hrs by broth dilution method; format: functional
Summary of the method: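 Cultured overnight in Mueller Hinton Broth, diluted 10-fold, and shaken at 37 °C for 45 min to 2 h (about 10^8 CFU/mL). Diluted about 1000-fold to 10^5 CFU/mL. Compounds came from 25 mM DMSO stocks, were prepared at 4X, and were serially diluted 1:2 to seven concentrations. OD600 was recorded.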

Enterococcus faecalis = experiment: Antibacterial activity against Enterococcus faecalis assessed as reduction in bacterial growth incubated for 18 to 24 hrs by broth dilution method; format: functional; summary of the method: as §1
Lu1 = experiment: Anticancer activity against human Lu1 cells assessed as reduction in cell viability incubated for 48 hrs by MTT assay; format: functional; settings: Lu1, 48 h, read-out: ED50 (the source's name)
KB = experiment: Anticancer activity against human KB cells assessed as reduction in cell viability incubated for 48 hrs by MTT assay; format: functional; settings: read-out: ED50 (the source's name)
[3] = Anticancer activity against human […] cells assessed as reduction in cell viability incubated for 48 hrs by MTT assay; format: functional; settings: read-out: ED50 (the source's name)

Structure (SMILES) | MIC (Bacillus subtilis) | pIC50 (NCI-H460) | MIC (Enterococcus faecium) | MIC (Escherichia coli) | MIC (Staphylococcus aureus [1]) | MIC (Staphylococcus aureus [2]) | MIC (Enterococcus faecalis) | pEC50 (Lu1) | pEC50 (KB) | pEC50 [3]
CCCCCCCCCCCCO[C@@H]1O[C@@H](C)[C@H](O[C@@H]2O[C@@H](C)[C@H](OC(C)=O)[C@@H](O[C@@H]3O[C@@H](C)[C@H](O)[C@@H](OC(C)=O)[C@H]3OC(C)=O)[C@H]2O)[C@@H](O)[C@H]1O | 8 µM (≈ 6.01 µg/mL) |  |  |  |  |  |  |  |  | 
CCCCCCCCCCCCO[C@@H]1O[C@@H](C)[C@H](O[C@@H]2O[C@@H](C)[C@H](OC(C)=O)[C@@H](O[C@@H]3O[C@@H](C)[C@H](OC(C)=O)[C@@H](O[C@@H]4O[C@@H](C)[C@H](O)[C@@H](O)[C@H]4OC(C)=O)[C@H]3OC(C)=O)[C@H]2O)[C@@H](O)[C@H]1O | 8 µM (≈ 7.51 µg/mL) |  |  |  |  |  |  |  |  | 
CCCCCCCCCCCCO[C@@H]1O[C@@H](C)[C@H](O[C@@H]2O[C@@H](C)[C@H](OC(C)=O)[C@@H](O[C@@H]3O[C@@H](C)[C@H](OC(C)=O)[C@@H](O[C@@H]4O[C@@H](C)[C@H](OC(C)=O)[C@@H](O)[C@H]4OC(C)=O)[C@H]3OC(C)=O)[C@H]2O)[C@@H](O)[C@H]1O | 4 µM (≈ 3.92 µg/mL) | 5.10 |  |  |  |  |  |  |  | 
CCCCCCCCCCCCO[C@@H]1O[C@@H](C)[C@H](O[C@@H]2O[C@@H](C)[C@H](OC(C)=O)[C@@H](O[C@@H]3O[C@@H](C)[C@H](O)[C@@H](O[C@@H]4O[C@@H](C)[C@H](OC(C)=O)[C@@H](O)[C@H]4O)[C@H]3OC(C)=O)[C@H]2O)[C@@H](O)[C@H]1O | 8 µM (≈ 7.18 µg/mL) |  |  |  |  |  |  |  |  | 
CCCCCCCCO[C@@H]1O[C@@H](C)[C@H](OC(=O)CCCCC)[C@@H](O[C@@H]2O[C@@H](C)[C@H](OC(C)=O)[C@@H](O[C@@H]3O[C@@H](C)[C@H](OC(C)=O)[C@@H](O[C@@H]4O[C@@H](C)[C@H](O)[C@@H](OC(C)=O)[C@H]4O)[C@H]3O)[C@H]2OC(C)=O)[C@H]1O | > 128 µM | 4.40 |  |  |  |  |  |  |  | 
CCCCCCCCO[C@@H]1O[C@@H](C)[C@H](OC(=O)CCCCC)[C@@H](O[C@@H]2O[C@@H](C)[C@H](OC(C)=O)[C@@H](O[C@@H]3O[C@@H](C)[C@H](OC(C)=O)[C@@H](O[C@@H]4O[C@@H](C)[C@H](O)[C@@H](O)[C@H]4OC(C)=O)[C@H]3O)[C@H]2OC(C)=O)[C@H]1O | 64 µM (≈ 62.8 µg/mL) | 3.59 | > 32 µM | > 32 µM | > 32 µM | > 32 µM | 32 µM (≈ 31.4 µg/mL) |  |  | 
CCCCCCCCO[C@@H]1O[C@@H](C)[C@H](OC(=O)CCCCC)[C@@H](O[C@@H]2O[C@@H](C)[C@H](OC(C)=O)[C@@H](O[C@@H]3O[C@@H](C)[C@H](OC(C)=O)[C@@H](O[C@@H]4O[C@@H](C)[C@H](O)[C@@H](O)[C@H]4O)[C@H]3O)[C@H]2OC(C)=O)[C@H]1O | 32 µM (≈ 30 µg/mL) | 4.74 | > 32 µM | > 32 µM | > 32 µM | > 32 µM | 32 µM (≈ 30 µg/mL) |  |  | 
CCCCCCCCO[C@@H]1O[C@@H](C)[C@H](OC(=O)CCCCC)[C@@H](O[C@@H]2O[C@@H](C)[C@H](OC(C)=O)[C@@H](OC(=O)CCC)[C@H]2OC(C)=O)[C@H]1O | > 128 µM | 4.49 |  |  |  |  |  |  |  | 
CCCCCCCCO[C@@H]1O[C@@H](C)[C@H](OC(=O)CCCCC)[C@@H](O[C@@H]2O[C@@H](C)[C@H](OC(C)=O)[C@@H](OC(=O)C(C)(C)C)[C@H]2OC(C)=O)[C@H]1O | > 128 µM | 3.85 |  |  |  |  |  |  |  | 
CCCCCCCCO[C@@H]1O[C@@H](C)[C@H](OC(=O)CCCCC)[C@@H](O[C@@H]2O[C@@H](C)[C@H](OC(C)=O)[C@@H](OC(=O)C(C)C)[C@H]2OC(C)=O)[C@H]1O | > 128 µM | 4.33 |  |  |  |  |  |  |  | 
CCCCCCCCO[C@@H]1O[C@@H](C)[C@H](OC(=O)CCCCC)[C@@H](O[C@@H]2O[C@@H](C)[C@H](OC(C)=O)[C@@H](OC(=O)CC(C)C)[C@H]2OC(C)=O)[C@H]1O | > 128 µM | 4.10 |  |  |  |  |  |  |  | 
CCCCCCCCCCCCO[C@@H]1O[C@@H](C)[C@H](O[C@@H]2O[C@@H](C)[C@H](OC(C)=O)[C@@H](O[C@@H]3O[C@@H](C)[C@H](OC(C)=O)[C@@H](O)[C@H]3OC(C)=O)[C@H]2O)[C@@H](O)[C@H]1O | 32 µM (≈ 24 µg/mL) |  |  |  |  |  |  |  |  | 
CCCCCCCCCCCCO[C@@H]1O[C@@H](C)[C@H](O[C@@H]2O[C@@H](C)[C@H](OC(C)=O)[C@@H](O[C@@H]3O[C@@H](C)[C@H](OC(C)=O)[C@@H](O[C@@H]4O[C@@H](C)[C@H](OC(C)=O)[C@@H](O)[C@H]4O)[C@H]3OC(C)=O)[C@H]2O)[C@@H](O)[C@H]1O | 4 µM (≈ 3.76 µg/mL) |  |  |  |  |  |  |  |  | 
CCCCCCCCO[C@@H]1O[C@@H](C)[C@H](OC(=O)CCCCC)[C@@H](O[C@@H]2O[C@@H](C)[C@H](OC(C)=O)[C@@H](O[C@@H]3O[C@@H](C)[C@H](OC(C)=O)[C@@H](O)[C@H]3OC(C)=O)[C@H]2OC(C)=O)[C@H]1O [MEZZETTIASIDE 2] | > 128 µM | 4.77 |  |  |  |  |  | 5.00 | 5.15 | 5.30
CCCCCCCCO[C@@H]1O[C@@H](C)[C@H](OC(=O)CCCCC)[C@@H](O[C@@H]2O[C@@H](C)[C@H](OC(C)=O)[C@@H](O[C@@H]3O[C@@H](C)[C@H](OC(C)=O)[C@@H](OC(C)=O)[C@H]3O)[C@H]2OC(C)=O)[C@H]1O [MEZZETTIASIDE 3] | > 128 µM | 5.00 |  |  |  |  |  | 4.85 | 4.77 | 5.22
CCCCCCCCO[C@@H]1O[C@@H](C)[C@H](OC(=O)CCCCC)[C@@H](O[C@@H]2O[C@@H](C)[C@H](OC(C)=O)[C@@H](O[C@@H]3O[C@@H](C)[C@H](OC(C)=O)[C@@H](O)[C@H]3O)[C@H]2OC(C)=O)[C@H]1O [MEZZETTIASIDE 4] | 8 µM (≈ 6.34 µg/mL) | 5.05 | 16 µM (≈ 12.7 µg/mL) | > 32 µM | > 32 µM | 32 µM (≈ 25.4 µg/mL) | 16 µM (≈ 12.7 µg/mL) | 4.60 | 4.72 | 5.10
CCCCCCCCO[C@@H]1O[C@@H](C)[C@H](OC(=O)CCCCC)[C@@H](O[C@@H]2O[C@@H](C)[C@H](OC(C)=O)[C@@H](O[C@@H]3O[C@@H](C)[C@H](O)[C@@H](O)[C@H]3OC(C)=O)[C@H]2OC(C)=O)[C@H]1O [MEZZETTIASIDE 8] | 16 µM (≈ 12.7 µg/mL) | 4.62 | > 32 µM | > 32 µM | > 32 µM | > 32 µM | > 32 µM | 4.60 | < 4.70 | 5.00
CCCCCCCCO[C@@H]1O[C@@H](C)[C@H](OC(=O)CCCCC)[C@@H](O[C@@H]2O[C@@H](C)[C@H](O)[C@@H](OC(C)=O)[C@H]2OC(C)=O)[C@H]1O [MEZZETTIASIDE 9] | 16 µM (≈ 9.68 µg/mL) | 3.82 | > 32 µM | > 32 µM | > 32 µM | > 32 µM | 32 µM (≈ 19.4 µg/mL) | 5.05 | 4.72 | < 4.70
CCCCCCCCO[C@@H]1O[C@@H](C)[C@H](OC(=O)CCCCC)[C@@H](O[C@@H]2O[C@@H](C)[C@H](OC(C)=O)[C@@H](OC(C)=O)[C@H]2OC(C)=O)[C@H]1O [MEZZETTIASIDE 11] | > 128 µM | 4.82 |  |  |  |  |  | 5.05 | 4.70 | 4.85
CCCCCCCCO[C@@H]1O[C@@H](C)[C@H](OC(=O)CCCCC)[C@@H](O[C@@H]2O[C@@H](C)[C@H](OC(C)=O)[C@@H](O)[C@H]2OC(C)=O)[C@H]1O [MEZZETTIASIDEIDE 10] | > 128 µM | < 3.30 |  |  |  |  |  | < 4.70 | < 4.70 | < 4.70
